# Results taken from publication PMC3494447 (British Journal of Cancer, 2012).
# Like-named read-outs stand apart in the source and are kept apart here.
# How the values were obtained:
# human liver microsomes = details: in vitro, ref unpublished data; cited from earlier work
# [1] = test system: patients with advanced solid tumours; format: in vivo, human; details: for Dose-limiting toxicities: first cycle; for MTD of axitinib: continuously
# [2] = test system: patients with advanced solid tumours; assay: Safety: treatment-related adverse events; format: in vivo, human
# Procedure, shortened: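 Adverse events were monitored throughout in every patient given ≥1 dose and graded by CTCAE version 3.0. Physical examinations were done at baseline, on days 1, 8 and 15 of each cycle and 28 days after the last dose.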
# advanced solid tumours = assay: Best tumour response by RECIST 1.0; format: in vivo, human
# [3] = test system: patients with advanced NSCLC; details: phase II, single-agent axitinib, ref Schiller et al, 2009; cited from earlier work
# [4] = format: in vivo; details: human, plasma, oral; for AUC(0-t): AUC0-24, Mean (%CV); for Cmax / Vd/F / half-life: Mean (%CV); for Vd/F: Vz/F; for half-life: t½
# [5] = test system: patients with advanced solid tumours; assay: Haematologic laboratory abnormalities; format: in vivo, human; details: All grades; Total column = both chemotherapy cohorts
# [6] = Plasma pharmacokinetics of chemotherapy in absence or presence of axitinib; format: in vivo, human; details: for Plasma pharmacokinetic parameters (Cmax, AUC, clearance, volume of distribution) in the absence or presence of axitinib: comparison in words; for clearance: CL; for Vd: Vz; for half-life: t½
# [7] = All grades, Total column = both chemotherapy cohorts
# [8] = grade >=3, across both treatment arms
# [9] = 5 mg b.i.d., axitinib 5 mg b.i.d. + gemcitabine/cisplatin, cycle 1 day 1
# [10] = 5 mg b.i.d., axitinib + paclitaxel/carboplatin, cycle 1 day 1, dose-normalised to 5 mg b.i.d.
# [11] = 5 mg b.i.d., axitinib alone, steady state, cohorts 1–3 pooled, dose-normalised to 5 mg b.i.d.
# [12] = 5 mg, axitinib alone 5 mg b.i.d., steady state, gemcitabine/cisplatin cohort
# [13] = carboplatin (+paclitaxel) + axitinib, cycle 1 day 1, PUF, n=12
# [14] = carboplatin (+paclitaxel) without axitinib, cycle 2 day 1, PUF, n=12
# [15] = human, plasma, intravenous, Mean (%CV), gemcitabine (+cisplatin) + axitinib, cycle 1 day 1, n=17
# [16] = human, plasma, intravenous, Mean (%CV), gemcitabine (+cisplatin) without axitinib, cycle 2, n=17
# [17] = human, plasma, intravenous, Mean (%CV), paclitaxel (+carboplatin) + axitinib, cycle 1 day 1, n=12
# [18] = human, plasma, intravenous, Mean (%CV), paclitaxel (+carboplatin) without axitinib, cycle 2 day 1, n=12
smiles,measurement,setting,value
"CNC(=O)c1ccccc1Sc1ccc2c(/C=C/c3ccccn3)n[nH]c2c1 [Axitinib, axitinib]",Enzymes mediating axitinib metabolism,human liver microsomes,"primarily mediated by CYP3A4 and to a lesser extent by CYP1A2, CYP2C19 and UDP-glucuronosyltransferase 1A1"
same,Dose-limiting toxicities,[1]; axitinib 5 mg b.i.d. with gemcitabine/cisplatin,fatigue
same,Dose-limiting toxicities,"[1]; cohort 1, axitinib lead-in 1 mg b.i.d., with paclitaxel/carboplatin",None
same,Dose-limiting toxicities,"[1]; cohort 2, axitinib lead-in 3 mg b.i.d., with paclitaxel/carboplatin",None
same,Dose-limiting toxicities,"[1]; cohort 3, axitinib 5 mg b.i.d., with paclitaxel/carboplatin",Febrile neutropenia (n=1)
same,Dose-limiting toxicities,"[1]; cohort 3, axitinib 5 mg b.i.d., with paclitaxel/carboplatin, listed as axitinib",febrile neutropenia
same,MTD of axitinib,[1]; with cisplatin 80 mg m^-2 (day 1) and gemcitabine 1250 mg m^-2 (days 1 and 8),5 mg b.i.d.
same,MTD of axitinib,[1]; with paclitaxel 200 mg m^-2 and carboplatin AUC 6 mg min ml^-1,5 mg b.i.d.
same,Grade >=3 haemoptysis,[2]; 12 patients with squamous cell NSCLC,No grade⩾3 haemoptysis occurred
same,"Decreased appetite, treatment-related AE",[2]; [7],7 (14.3) n (%)
same,"Diarrhoea, treatment-related AE",[2]; [7],17 (34.7) n (%)
same,"Dizziness, treatment-related AE",[2]; [7],5 (10.2) n (%)
same,"Dysgeusia, treatment-related AE",[2]; [7],6 (12.2) n (%)
same,"Dysphonia, treatment-related AE",[2]; [7],7 (14.3) n (%)
same,"Epistaxis, treatment-related AE",[2]; [7],8 (16.3) n (%)
same,"Fatigue, treatment-related AE",[2]; [7],14 (28.6) n (%)
same,"Hand–foot syndrome, treatment-related AE",[2]; [7],9 (18.4) n (%)
same,"Headache, treatment-related AE",[2]; [7],7 (14.3) n (%)
same,"Hypertension, treatment-related AE",[2]; [7],18 (36.7) n (%)
same,"Nausea, treatment-related AE",[2]; [7],8 (16.3) n (%)
same,"Proteinuria, treatment-related AE",[2]; [7],10 (20.4) n (%)
same,"Rash, treatment-related AE",[2]; [7],7 (14.3) n (%)
same,Anaemia reported as treatment-related AE,"[2]; Grade 3/4, all patients",2.0%
same,Leukopenia reported as treatment-related AE,"[2]; Grade 3/4, all patients",2.0%
same,Treatment-related diarrhoea,"[2]; all grades, all 49 patients",34.7%
same,Treatment-related fatigue,"[2]; all grades, all 49 patients",28.6%
same,Treatment-related hypertension,"[2]; all grades, all 49 patients",36.7%
same,Grade 5 treatment-related AEs,[2]; all patients,No cases
same,Grade >=3 haemoptysis,[2]; all patients,No cases
same,Patients with axitinib dose reduced,[2]; gemcitabine/cisplatin cohort,28.6%
same,Patients with axitinib dosing interrupted,[2]; gemcitabine/cisplatin cohort,66.7%
same,Treatment-related fatigue,[2]; [8],10.2%
same,Treatment-related hypertension,[2]; [8],10.2%
same,Patients with axitinib dose reduced,[2]; paclitaxel/carboplatin cohorts,35.7%
same,Patients with axitinib dosing interrupted,[2]; paclitaxel/carboplatin cohorts,35.7%
same,"Objective responses, number of patients",advanced solid tumours; other tumour types,5 n
same,"Objective responses, number of patients",advanced solid tumours; patients with NSCLC,5 n
same,"Objective responses, number of patients",advanced solid tumours; patients with melanoma,2 n
same,"Objective responses, number of patients",advanced solid tumours; patients with ovarian cancer,3 n
same,median OS,[3],14.8 months
same,AUC(0-t),[4]; [9],444 ng·h/mL
same,AUC(0-t),[4]; [10],535 ng·h/mL
same,AUC(0-t),[4]; [11],404 ng·h/mL
same,Cmax,"[4]; 5 mg b.i.d., axitinib 5 mg b.i.d. + gemcitabine/cisplatin, cycle 1 day 1, n=20",41.7 ng/mL
same,Cmax,"[4]; 5 mg b.i.d., axitinib + paclitaxel/carboplatin, cycle 1 day 1, cohorts 1–3 pooled, dose-normalised to 5 mg b.i.d., n=12",46 ng/mL
same,Cmax,"[4]; 5 mg b.i.d., axitinib alone, steady state, cycle 1 day –1, cohorts 1–3 pooled, dose-normalised to 5 mg b.i.d., n=12",39 ng/mL
same,Vd/F,[4]; [9],168 L
same,Vd/F,[4]; [10],133 L
same,Vd/F,[4]; [11],108 L
same,half-life,[4]; [9],2.66 h
same,AUC(0-t),[4]; [12],416 ng·h/mL
same,Cmax,"[4]; 5 mg, axitinib alone 5 mg b.i.d., steady state, gemcitabine/cisplatin cohort, n=20",41 ng/mL
same,Vd/F,[4]; [12],157 L
same,half-life,[4]; [12],2.68 h
same,half-life,"[4]; axitinib + paclitaxel/carboplatin, cycle 1 day 1",2.7 h
same,"Anaemia, haematologic laboratory abnormality",[5],48 (100) n (%)
same,"Leukopenia, haematologic laboratory abnormality",[5],46 (95.8) n (%)
same,"Lymphopenia, haematologic laboratory abnormality",[5],40 (83.3) n (%)
same,"Neutropenia, haematologic laboratory abnormality",[5],46 (95.8) n (%)
same,"Thrombocytopenia, haematologic laboratory abnormality",[5],43 (89.6) n (%)
"N.N.O=C([O-])C1(C(=O)[O-])CCC1.[Pt+2] [Carboplatin, carboplatin]","CL, Mean (%CV)",[6]; [13],13.7 (31) l h^−1
same,"Vz, Mean (%CV)",[6]; [13],44.8 (15) l
same,"t½, Mean (%CV)",[6]; [13],2.44 (29) h
same,"CL, Mean (%CV)",[6]; [14],12.6 (32) l h^−1
same,"Vz, Mean (%CV)",[6]; [14],45.2 (18) l
same,"t½, Mean (%CV)",[6]; [14],2.62 (21) h
same,"Plasma pharmacokinetic parameters (Cmax, AUC, clearance, volume of distribution) in the absence or presence of axitinib",[6],similar
"Nc1ccn([C@@H]2O[C@H](CO)[C@@H](O)C2(F)F)c(=O)n1 [Gemcitabine, 2′,2′-difluorodeoxycytidine]","Plasma pharmacokinetic parameters (Cmax, AUC, clearance, volume of distribution) in the absence or presence of axitinib",[6],similar
same,AUC(0-inf),"[6]; human, plasma, intravenous",11700 ng·h/mL
same,clearance,[6]; [15],3620 mL/min
same,clearance,[6]; [16],3730 mL/min
same,Vd,[6]; [15],95.5 L
same,Vd,[6]; [16],91.5 L
"CC(=O)O[C@H]1C(=O)[C@@]2(C)[C@H]([C@H](OC(=O)c3ccccc3)[C@]3(O)C[C@H](OC(=O)[C@H](O)[C@@H](NC(=O)c4ccccc4)c4ccccc4)C(C)=C1C3(C)C)[C@]1(OC(C)=O)CO[C@@H]1C[C@@H]2O [Paclitaxel, paclitaxel]","Plasma pharmacokinetic parameters (Cmax, AUC, clearance, volume of distribution) in the absence or presence of axitinib",[6],similar
same,clearance,[6]; [17],303 mL/min
same,clearance,[6]; [18],360 mL/min
same,Cmax,"[6]; human, plasma, intravenous, Cmax, Mean (%CV), paclitaxel (+carboplatin) + axitinib, cycle 1 day 1, plasma, n=12",7180 ng/mL
same,Vd,[6]; [17],229 L
same,Vd,[6]; [18],285 L
same,half-life,[6]; [17],8.64 h
same,half-life,[6]; [18],8.36 h
"O=c1ccn([C@@H]2O[C@H](CO)[C@@H](O)C2(F)F)c(=O)[nH]1 [dFdU, 2′,2′-difluorodeoxyuridine]","Plasma pharmacokinetic parameters (Cmax, AUC, clearance, volume of distribution) in the absence or presence of axitinib",[6],similar
